Test results as given in ChEMBL document CHEMBL1145123, “Trisubstituted acridine derivatives as potent and selective telomerase inhibitors” (J Med Chem, 2003).
pEC50, pIC50: −log10 of the molar value.

Key:
[1] = molecular target: Telomerase reverse transcriptase (Homo sapiens, UniProt O14746); assay: Inhibitory activity against human telomerase
How it was run: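 Modified TRAP assay with extract protein (0.04 μg) from exponentially growing A2780 cells. The enzyme was heat-inactivated at 80 °C, then CX primer was added and 31 PCR cycles were run. Products were quantified by gel phosphorimaging or filter scintillation counting. Agents were first screened against Taq polymerase at 1–50 μM.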

[2] = Cytotoxicity against ovarian carcinoma A2780 cell lines; assay type: functional, cell-based; settings: Homo sapiens
How it was run: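 SRB assay. Cells were seeded at 3000–6000 per well and attached overnight. Salts dissolved in water at 500 μM were added in quadruplicate at 0.05, 0.25, 1, 5 and 25 μM final for 96 h. Cells were then fixed with cold 10% TCA and stained with 0.4% SRB. A540 was expressed as % of untreated control, and IC50 was derived.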

[3] = […]; assay type: functional, cell-based; settings: Homo sapiens, A-431
[4] = species: Homo sapiens; assay: Affinity constant for binding to human 22-mer quadruplex; assay type: functional
[5] = molecular target: Nucleic Acid; assay: (§1) Affinity constant for binding to duplex DNA; assay type: functional, Homo sapiens
[6] = species: Homo sapiens; assay: as §1; assay type: functional, organism-based

Telomerase reverse transcriptase, sequence (O14746 whole entry): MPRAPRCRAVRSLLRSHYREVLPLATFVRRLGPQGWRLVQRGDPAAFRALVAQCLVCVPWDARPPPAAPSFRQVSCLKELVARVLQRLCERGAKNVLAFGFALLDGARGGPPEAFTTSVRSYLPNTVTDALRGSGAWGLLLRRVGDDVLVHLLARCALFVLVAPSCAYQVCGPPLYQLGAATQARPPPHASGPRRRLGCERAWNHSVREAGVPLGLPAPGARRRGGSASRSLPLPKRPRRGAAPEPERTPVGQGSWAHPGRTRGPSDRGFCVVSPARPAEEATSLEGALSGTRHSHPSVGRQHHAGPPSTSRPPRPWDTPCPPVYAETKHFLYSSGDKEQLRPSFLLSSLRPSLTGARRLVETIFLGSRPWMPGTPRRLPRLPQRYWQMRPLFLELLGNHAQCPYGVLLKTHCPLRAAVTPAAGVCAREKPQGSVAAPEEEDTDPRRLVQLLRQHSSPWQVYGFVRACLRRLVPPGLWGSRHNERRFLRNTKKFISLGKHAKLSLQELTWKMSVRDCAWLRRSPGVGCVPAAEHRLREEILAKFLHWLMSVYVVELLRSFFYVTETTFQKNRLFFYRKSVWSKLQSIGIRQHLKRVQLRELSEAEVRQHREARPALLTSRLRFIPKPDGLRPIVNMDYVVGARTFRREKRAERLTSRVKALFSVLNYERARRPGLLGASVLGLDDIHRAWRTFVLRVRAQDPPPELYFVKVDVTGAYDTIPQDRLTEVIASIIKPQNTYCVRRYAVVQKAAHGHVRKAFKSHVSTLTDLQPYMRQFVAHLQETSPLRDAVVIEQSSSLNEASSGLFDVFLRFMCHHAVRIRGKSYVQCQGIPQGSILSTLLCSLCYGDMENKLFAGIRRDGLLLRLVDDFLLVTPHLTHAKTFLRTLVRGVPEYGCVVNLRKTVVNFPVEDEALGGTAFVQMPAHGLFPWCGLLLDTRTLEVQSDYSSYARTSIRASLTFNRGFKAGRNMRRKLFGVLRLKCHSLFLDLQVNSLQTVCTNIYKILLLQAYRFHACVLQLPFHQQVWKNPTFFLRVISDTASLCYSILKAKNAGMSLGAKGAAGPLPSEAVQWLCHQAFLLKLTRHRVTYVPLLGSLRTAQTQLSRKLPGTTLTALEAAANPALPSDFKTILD

Structure (SMILES): CSc1ccccc1Nc1c2ccc(NC(=O)CCN3CCCC3)cc2nc2cc(NC(=O)CCN3CCCC3)ccc12
- pEC50 [1]: 6.82
- pIC50 [2]: 7.00
- pIC50 [3]: 5.60

Structure (SMILES): CN(C)CCNc1c2cc(NC(=O)CCN3CCCC3)ccc2nc2ccc(NC(=O)CCN3CCCC3)cc12
- pEC50 [1]: 6.24
- pIC50 [2]: 4.96
- pIC50 [3]: < 4.60

Structure (SMILES): O=C(CCN1CCCC1)Nc1ccc2c(NC3CCCCC3)c3cc(NC(=O)CCN4CCCC4)ccc3nc2c1
- pEC50 [1]: 6.68
- pIC50 [2]: 5.00
- pIC50 [3]: 4.85

Structure (SMILES): CN(C)CCCNc1c2ccc(NC(=O)CCN3CCCC3)cc2nc2ccc(NC(=O)CCN3CCCC3)cc12
- pEC50 [1]: 7.10
- pIC50 [2]: < 4.60
- pIC50 [3]: < 4.60

Structure (SMILES): CN(C)c1ccc(Nc2c3ccc(NC(=O)CCN4CCCC4)cc3nc3ccc(NC(=O)CCN4CCCC4)cc23)cc1
- pEC50 [1]: 6.77
- pIC50 [2]: 5.10
- pIC50 [3]: 5.00

Structure (SMILES): O=C(CCN1CCCC1)Nc1ccc2nc3ccc(NC(=O)CCN4CCCC4)cc3c(Nc3ccccc3)c2c1
- pEC50 [1]: 5.89
- pIC50 [2]: 5.59
- pIC50 [3]: 4.90

Structure (SMILES): CN(C)c1cccc(Nc2c3ccc(NC(=O)CCN4CCCC4)cc3nc3cc(NC(=O)CCN4CCCC4)ccc23)c1
- pEC50 [1]: 7.00
- pIC50 [2]: 5.10
- pIC50 [3]: 5.70

Structure (SMILES): CSc1cccc(Nc2c3ccc(NC(=O)CCN4CCCC4)cc3nc3cc(NC(=O)CCN4CCCC4)ccc23)c1
- pEC50 [1]: 7.00
- pIC50 [2]: 5.55
- pIC50 [3]: 5.89

Structure (SMILES): O=C(CCN1CCCC1)Nc1ccc2c(NC3CC3)c3ccc(NC(=O)CCN4CCCC4)cc3nc2c1
- pEC50 [1]: 7.30
- pIC50 [2]: 4.72
- pIC50 [3]: < 4.60

Structure (SMILES): O=C(CCN1CCCC1)Nc1ccc2c(NC3CCCCC3)c3ccc(NC(=O)CCN4CCCC4)cc3nc2c1
- pEC50 [1]: 7.05
- pIC50 [2]: 4.90
- pIC50 [3]: 5.60

Structure (SMILES): CN(C)c1cccc(Nc2c3cc(NC(=O)CCN4CCCC4)ccc3nc3ccc(NC(=O)CCN4CCCC4)cc23)c1
- pEC50 [1]: 6.22
- pIC50 [2]: 5.49
- pIC50 [3]: 4.90

Structure (SMILES): Nc1cccc(Nc2c3cc(NC(=O)CCN4CCCC4)ccc3nc3ccc(NC(=O)CCN4CCCC4)cc23)c1
- pEC50 [1]: 5.96
- pIC50 [2]: 5.20
- pIC50 [3]: < 4.60

Structure (SMILES): Nc1ccccc1Nc1c2ccc(NC(=O)CCN3CCCC3)cc2nc2cc(NC(=O)CCN3CCCC3)ccc12
- pEC50 [1]: 7.70
- pIC50 [2]: 4.96
- pIC50 [3]: 5.15

Structure (SMILES): O=C(CCN1CCCC1)Nc1ccc2c(NCc3cccnc3)c3ccc(NC(=O)CCN4CCCC4)cc3nc2c1
- pEC50 [1]: 7.18
- pIC50 [2]: < 4.60
- pIC50 [3]: < 4.60

Structure (SMILES): CN(C)CCNc1c2ccc(NC(=O)CCN3CCCC3)cc2nc2ccc(NC(=O)CCN3CCCC3)cc12
- pEC50 [1]: 6.57
- pIC50 [2]: < 4.60
- pIC50 [3]: < 4.60

Structure (SMILES): CN(C)CCNc1c2ccc(NC(=O)CCN3CCCC3)cc2nc2cc(NC(=O)CCN3CCCC3)ccc12
- pEC50 [1]: 7.74
- Ka [4]: 57000000 M⁻¹
- pIC50 [2]: < 4.60
- pIC50 [3]: < 4.60
- Ka [5]: 4900000 M⁻¹

Structure (SMILES): O=C(CCN1CCCC1)Nc1ccc2c(Nc3ccccc3)c3cc(NC(=O)CCN4CCCC4)ccc3nc2c1
- pEC50 [1]: 5.88
- pIC50 [2]: 5.25
- pIC50 [3]: 4.85

Structure (SMILES): O=C(CCN1CCCC1)Nc1ccc2c(NCCN3CCCCC3)c3ccc(NC(=O)CCN4CCCC4)cc3nc2c1
- pEC50 [1]: 7.30
- pIC50 [2]: 4.90
- pIC50 [3]: 4.95

Structure (SMILES): CC(=O)Nc1cccc(Nc2c3ccc(NC(=O)CCN4CCCC4)cc3nc3cc(NC(=O)CCN4CCCC4)ccc23)c1
- pEC50 [1]: 7.00
- pIC50 [2]: < 4.60
- pIC50 [3]: < 4.60

Structure (SMILES): COc1ccc(Nc2c3cc(NC(=O)CCN4CCCC4)ccc3nc3ccc(NC(=O)CCN4CCCC4)cc23)cc1
- pEC50 [1]: 6.34
- pIC50 [2]: 5.00
- pIC50 [3]: 4.90

Structure (SMILES): Nc1ccc(Nc2c3cc(NC(=O)CCN4CCCC4)ccc3nc3ccc(NC(=O)CCN4CCCC4)cc23)cc1
- pEC50 [1]: 6.70
- pIC50 [2]: < 4.60
- pIC50 [3]: < 4.60

Structure (SMILES): CN(C)CCCNc1c2ccc(NC(=O)CCN3CCCC3)cc2nc2cc(NC(=O)CCN3CCCC3)ccc12
- pEC50 [1]: 7.22
- pIC50 [2]: < 4.60
- pIC50 [3]: < 4.60

Structure (SMILES): COCCNc1c2ccc(NC(=O)CCN3CCCC3)cc2nc2cc(NC(=O)CCN3CCCC3)ccc12
- pEC50 [1]: 6.85
- pIC50 [2]: 5.00
- pIC50 [3]: 5.00

Structure (SMILES): Nc1ccc(Nc2c3ccc(NC(=O)CCN4CCCC4)cc3nc3cc(NC(=O)CCN4CCCC4)ccc23)cc1
- pEC50 [1]: 7.13
- Ka [4]: 16000000 M⁻¹
- pIC50 [2]: 4.60
- pIC50 [3]: 4.60
- Ka [5]: 500000 M⁻¹

Structure (SMILES): Nc1cccc(Nc2c3ccc(NC(=O)CCN4CCCC4)cc3nc3cc(NC(=O)CCN4CCCC4)ccc23)c1
- pEC50 [1]: 7.22
- pIC50 [2]: 4.90
- pIC50 [3]: 4.90

Structure (SMILES): CN(C)c1ccc(Nc2c3ccc(NC(=O)CCN4CCCC4)cc3nc3cc(NC(=O)CCN4CCCC4)ccc23)cc1
- Ka [6]: 400000 M⁻¹
- pEC50 [1]: 6.94
- Ka [4]: 16000000 M⁻¹
- pIC50 [2]: 5.00
- pIC50 [3]: 4.80

Structure (SMILES): CC(=O)c1ccc(Nc2c3ccc(NC(=O)CCN4CCCC4)cc3nc3cc(NC(=O)CCN4CCCC4)ccc23)cc1
- pEC50 [1]: 7.40
- pIC50 [2]: 5.49
- pIC50 [3]: 5.66

Structure (SMILES): O=C(CCN1CCCC1)Nc1ccc2c(NC3CCCCCC3)c3ccc(NC(=O)CCN4CCCC4)cc3nc2c1
- pEC50 [1]: 6.68
- pIC50 [2]: 5.49
- pIC50 [3]: 5.49

Structure (SMILES): Nc1ccc(Nc2c3ccc(NC(=O)CCN4CCCC4)cc3nc3ccc(NC(=O)CCN4CCCC4)cc23)cc1
- pEC50 [1]: 7.10
- pIC50 [2]: < 4.60
- pIC50 [3]: < 4.60

Structure (SMILES): CN(C)c1ccc(Nc2c3cc(NC(=O)CCN4CCCC4)ccc3nc3ccc(NC(=O)CCN4CCCC4)cc23)cc1
- pEC50 [1]: 6.30
- pIC50 [2]: 4.72
- pIC50 [3]: < 4.60

Structure (SMILES): Nc1cccc(Nc2c3ccc(NC(=O)CCN4CCCC4)cc3nc3ccc(NC(=O)CCN4CCCC4)cc23)c1
- pEC50 [1]: 6.68
- pIC50 [2]: 4.80
- pIC50 [3]: < 4.60

Structure (SMILES): COc1cccc(Nc2c3cc(NC(=O)CCN4CCCC4)ccc3nc3ccc(NC(=O)CCN4CCCC4)cc23)c1
- pEC50 [1]: 5.56
- pIC50 [2]: 5.60
- pIC50 [3]: 5.00

Structure (SMILES): O=C(CCN1CCCC1)Nc1ccc2nc3ccc(NC(=O)CCN4CCCC4)cc3c(Nc3ccccc3O)c2c1
- pEC50 [1]: 5.99
- pIC50 [2]: 5.00
- pIC50 [3]: < 4.60

Structure (SMILES): Nc1ccccc1Nc1c2ccc(NC(=O)CCN3CCCC3)cc2nc2ccc(NC(=O)CCN3CCCC3)cc12
- pEC50 [1]: 6.96
- pIC50 [2]: 4.80
- pIC50 [3]: < 4.60

Structure (SMILES): O=C(CCN1CCCC1)Nc1ccc2c(Nc3ccc(F)cc3)c3ccc(NC(=O)CCN4CCCC4)cc3nc2c1
- pEC50 [1]: 7.15
- pIC50 [2]: 5.49
- pIC50 [3]: 6.30

Structure (SMILES): Nc1ccccc1Nc1c2cc(NC(=O)CCN3CCCC3)ccc2nc2ccc(NC(=O)CCN3CCCC3)cc12
- pEC50 [1]: 6.77
- pIC50 [2]: 4.75
- pIC50 [3]: < 4.60

Structure (SMILES): CN1CCCC1CCNc1c2ccc(NC(=O)CCN3CCCC3)cc2nc2cc(NC(=O)CCN3CCCC3)ccc12 (stereo unspecified)
- pEC50 [1]: 7.74
- pIC50 [2]: < 4.60
- pIC50 [3]: 4.60

Structure (SMILES): O=C(CCN1CCCC1)Nc1ccc2cc3ccc(NC(=O)CCN4CCCC4)cc3nc2c1
- pEC50 [1]: 5.28
- Ka [4]: 1300000 M⁻¹
- pIC50 [2]: 5.59
- Ka [5]: 1100000 M⁻¹
